Experimental data published in article PMC11628833 (Acta Pharmaceutica Sinica. B, 2024).

Columns and labels:
[1] = biological target: T1, human TLR7 (Homo sapiens, UniProt Q9NYK1); assay: SEAP reporter assay in HEK-Blue hTLR7 cells; type: cell-based
T1 sequence (Q9NYK1 27-1049): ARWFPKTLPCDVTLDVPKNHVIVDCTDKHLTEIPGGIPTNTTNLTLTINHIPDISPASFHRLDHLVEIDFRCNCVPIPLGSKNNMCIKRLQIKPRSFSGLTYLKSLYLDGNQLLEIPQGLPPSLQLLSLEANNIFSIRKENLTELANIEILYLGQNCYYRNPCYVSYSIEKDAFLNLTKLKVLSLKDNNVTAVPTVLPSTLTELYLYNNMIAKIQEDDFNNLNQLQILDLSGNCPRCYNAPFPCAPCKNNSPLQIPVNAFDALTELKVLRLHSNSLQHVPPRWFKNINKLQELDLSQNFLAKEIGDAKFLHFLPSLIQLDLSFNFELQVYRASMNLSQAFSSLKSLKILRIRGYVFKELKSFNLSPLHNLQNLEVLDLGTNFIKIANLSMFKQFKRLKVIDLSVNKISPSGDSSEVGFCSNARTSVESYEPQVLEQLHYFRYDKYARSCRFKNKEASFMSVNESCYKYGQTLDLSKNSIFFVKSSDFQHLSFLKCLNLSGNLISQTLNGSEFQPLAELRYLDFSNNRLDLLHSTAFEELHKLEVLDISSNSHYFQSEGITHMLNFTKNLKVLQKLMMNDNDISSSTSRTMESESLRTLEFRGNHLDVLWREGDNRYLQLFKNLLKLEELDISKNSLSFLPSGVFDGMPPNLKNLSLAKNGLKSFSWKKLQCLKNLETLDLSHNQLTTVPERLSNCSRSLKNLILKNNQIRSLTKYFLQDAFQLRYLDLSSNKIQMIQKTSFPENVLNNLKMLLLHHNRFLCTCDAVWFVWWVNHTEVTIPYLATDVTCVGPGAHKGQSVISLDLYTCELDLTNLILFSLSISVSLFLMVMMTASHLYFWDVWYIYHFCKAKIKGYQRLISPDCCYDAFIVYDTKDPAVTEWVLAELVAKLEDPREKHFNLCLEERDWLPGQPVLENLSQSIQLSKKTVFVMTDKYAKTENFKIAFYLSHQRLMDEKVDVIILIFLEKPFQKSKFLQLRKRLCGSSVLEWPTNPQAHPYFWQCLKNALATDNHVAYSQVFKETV
Outline: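 HEK-Blue hTLR7 cells (stable human TLR7 with SEAP reporter) were plated at 5 × 10^5 cells/mL in DMEM with 10% heat-inactivated FBS. They were treated with R848 and varying test compound concentrations at 37 °C for 20–24 h. Medium was mixed with QUANTI-Blue, incubated at 37 °C for about 30 min, and read at 620 nm. R848-only = 100% activation; untreated = 0%.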

[2] = biological target: T2, hTLR8 (Homo sapiens, UniProt Q9NR97); assay: SEAP reporter assay in HEK-Blue hTLR8 cells; type: cell-based
T2 sequence (Q9NR97 27-1041): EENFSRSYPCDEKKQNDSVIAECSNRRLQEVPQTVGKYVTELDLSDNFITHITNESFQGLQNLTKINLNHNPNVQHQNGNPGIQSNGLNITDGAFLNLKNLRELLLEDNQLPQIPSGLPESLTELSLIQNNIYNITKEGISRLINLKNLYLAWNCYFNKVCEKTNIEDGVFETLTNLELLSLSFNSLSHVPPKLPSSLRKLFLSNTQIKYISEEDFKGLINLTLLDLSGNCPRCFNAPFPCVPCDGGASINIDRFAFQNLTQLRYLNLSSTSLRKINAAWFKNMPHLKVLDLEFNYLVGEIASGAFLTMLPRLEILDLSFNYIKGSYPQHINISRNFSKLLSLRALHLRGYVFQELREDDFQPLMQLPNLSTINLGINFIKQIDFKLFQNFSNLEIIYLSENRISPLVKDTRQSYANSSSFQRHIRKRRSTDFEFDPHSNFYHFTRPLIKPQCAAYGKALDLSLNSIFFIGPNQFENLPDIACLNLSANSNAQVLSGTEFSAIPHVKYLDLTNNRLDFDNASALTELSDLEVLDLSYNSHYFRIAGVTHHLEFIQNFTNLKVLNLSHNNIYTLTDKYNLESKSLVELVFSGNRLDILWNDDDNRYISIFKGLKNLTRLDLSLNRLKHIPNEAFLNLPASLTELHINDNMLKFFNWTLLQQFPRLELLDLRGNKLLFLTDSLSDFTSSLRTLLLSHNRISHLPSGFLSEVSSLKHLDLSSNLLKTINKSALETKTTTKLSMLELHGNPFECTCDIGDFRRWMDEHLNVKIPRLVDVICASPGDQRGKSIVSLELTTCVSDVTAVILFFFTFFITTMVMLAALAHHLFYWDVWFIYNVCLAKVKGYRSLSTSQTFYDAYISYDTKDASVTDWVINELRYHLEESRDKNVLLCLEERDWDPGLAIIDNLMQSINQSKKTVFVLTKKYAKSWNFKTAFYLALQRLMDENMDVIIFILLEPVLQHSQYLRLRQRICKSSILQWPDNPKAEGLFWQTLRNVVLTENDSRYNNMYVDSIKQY

[3] = test system: MRL/lpr mice; assay: MRL/lpr mice SLE model; type: in vivo, mouse; conditions: female MRL/lpr mice, S14 50 mg/kg oral once daily; vs placebo
Outline: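 Mice were 14-week-old female MRL/lpr, randomized by body weight, n = 12/group, treated 4 weeks. Oral test compound in 10% w/v PEG-400/1,3-propanediol/water (55:20:25): 100 mg/kg twice daily, or a second compound at 50 mg/kg once daily. Controls: hydroxychloroquine 100 mg/kg daily in saline; saline placebo. Weekly: survival, body weight, skin lesions, and fundus-vein plasma for ANA/anti-dsDNA ELISA. Endpoint: spleen weight and H&E kidney histology.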

[4] = test system: IL-8 mRNA (TLR7 downstream); assay: RT-PCR analysis of IL-8 mRNA in R848 treated HEK-Blue TLR7 cells; type: cell-based, human; conditions: 2 μg/mL R848 treated HEK-Blue TLR7 cells
Outline: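 HEK-Blue TLR7 cells were seeded at 1 × 10^6 cells/well for 24 h, then switched to serum-free medium. They were treated ± R848 with various test compound concentrations for 16 h at 37 °C. IL-8 mRNA was quantified by RT-PCR using the ΔΔCt method, with GAPDH as reference and normalization to untreated cells.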

[5] = biological target: T3, TLR7 extracellular domain (Macaca mulatta, UniProt B3Y653, N167Q/N389Q/N488Q/N799Q, form not given); assay: ITC titration to TLR7 recombinant protein; type: binding, Monkey (Macaca mulatta)
T3 sequence (B3Y653 27-839 N167Q/N389Q/N488Q/N799Q): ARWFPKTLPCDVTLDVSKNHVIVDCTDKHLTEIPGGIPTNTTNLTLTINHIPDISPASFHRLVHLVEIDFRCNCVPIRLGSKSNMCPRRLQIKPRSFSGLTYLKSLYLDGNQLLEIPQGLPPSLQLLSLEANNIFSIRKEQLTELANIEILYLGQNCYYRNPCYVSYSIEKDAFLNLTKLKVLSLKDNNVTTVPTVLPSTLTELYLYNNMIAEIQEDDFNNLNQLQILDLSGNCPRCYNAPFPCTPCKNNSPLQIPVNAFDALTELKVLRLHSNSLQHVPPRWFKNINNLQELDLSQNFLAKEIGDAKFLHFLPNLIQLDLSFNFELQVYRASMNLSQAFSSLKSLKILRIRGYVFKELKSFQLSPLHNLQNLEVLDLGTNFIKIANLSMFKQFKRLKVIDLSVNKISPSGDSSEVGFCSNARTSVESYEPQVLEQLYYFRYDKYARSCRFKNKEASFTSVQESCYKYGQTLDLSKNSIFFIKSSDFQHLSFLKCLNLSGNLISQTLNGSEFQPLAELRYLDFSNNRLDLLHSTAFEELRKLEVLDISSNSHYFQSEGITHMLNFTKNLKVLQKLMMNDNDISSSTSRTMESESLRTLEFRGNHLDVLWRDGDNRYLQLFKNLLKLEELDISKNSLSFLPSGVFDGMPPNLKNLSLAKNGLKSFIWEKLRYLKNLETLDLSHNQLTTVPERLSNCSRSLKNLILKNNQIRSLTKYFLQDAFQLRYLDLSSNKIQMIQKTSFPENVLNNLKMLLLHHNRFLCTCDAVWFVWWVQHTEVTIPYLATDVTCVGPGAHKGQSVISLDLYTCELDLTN
Outline: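 Titrations used the same purified rhesus TLR7 ectodomain, at 298 K in citrate/NaOH pH 4.8, 150 mmol/L NaCl. Syringe held 1 mmol/L test compound or loxoribine; cell held TLR7, with or without the other ligand pre-added. Each run was one small injection followed by 18 injections at 180 s intervals. Kd and ΔH obtained by single-site binding model fitting.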

[6] = 1 mmol/L loxoribine into 50 μmol/L TLR7, absence of TH-407b

| SMILES | IC50 [1] | IC50 [2] | further results |
| --- | --- | --- | --- |
| Cc1ccc(C(=O)N2CCN(c3ccc([N+](=O)[O-])c4ncccc34)CC2)cc1 [Compound S2] | 860 ± 390 nM | 110 ± 40 nM |  |
| COc1ccc(C(=O)N2CCN(c3ccc([N+](=O)[O-])c4ncccc34)CC2)cc1 [Compound S4] | 530 ± 90 nM | 70 ± 10 nM |  |
| O=C(c1ccc([N+](=O)[O-])cc1)N1CCN(c2ccc([N+](=O)[O-])c3ncccc23)CC1 [Compound S5] | 640 ± 210 nM | 150 ± 40 nM |  |
| O=C(c1ccccc1)N1CCN(c2ccc([N+](=O)[O-])c3ncccc23)CC1 [Compound S6] | 1070 ± 420 nM | 100 ± 70 nM |  |
| O=C(c1ccc(F)cc1)N1CCN(c2ccc([N+](=O)[O-])c3ncccc23)CC1 [Compound S7] | 1150 ± 160 nM | 100 ± 50 nM |  |
| O=C(c1ccc(Br)cc1)N1CCN(c2ccc([N+](=O)[O-])c3ncccc23)CC1 [Compound S8] | 970 ± 1230 nM | 140 ± 170 nM |  |
| COc1cccc(C(=O)N2CCN(c3ccc([N+](=O)[O-])c4ncccc34)CC2)c1 [Compound S9] | 1280 ± 1050 nM | 80 ± 30 nM |  |
| COc1ccccc1C(=O)N1CCN(c2ccc([N+](=O)[O-])c3ncccc23)CC1 [Compound S10] | 3060 ± 2720 nM | 60 ± 10 nM |  |
| COc1ccc(C(=O)N2CCN(c3ccc([N+](=O)[O-])c4ncccc34)CC2)c(OC)c1 [Compound S11] | 410 ± 330 nM | 60 ± 30 nM |  |
| O=C(c1cccs1)N1CCN(c2ccc([N+](=O)[O-])c3ncccc23)CC1 [Compound S12] | 2120 ± 580 nM | 60 ± 30 nM |  |
| O=C(c1ccco1)N1CCN(c2ccc([N+](=O)[O-])c3ncccc23)CC1 [Compound S13] | 530 ± 110 nM | 100 ± 10 nM |  |
| O=C(c1ccncc1)N1CCN(c2ccc([N+](=O)[O-])c3ncccc23)CC1 [Compound S14] | 3000 ± 370 nM | 60 ± 10 nM | ANA and anti-ds-DNA antibody levels [3]: no significant alterations; glomerular diameter [3]: no significant alterations; skin lesion severity [3]: no significant alterations; spleen index [3]: no significant alterations; survival rate [3]: notably lower than the placebo group |
| O=[N+]([O-])c1ccc(-c2ccc(O)cc2)c2cccnc12 [Compound S15] | 20 ± 10 nM | 20 ± 10 nM |  |
| O=[N+]([O-])c1ccc(-c2ccc(CO)cc2)c2cccnc12 [Compound S16] | 660 ± 130 nM | 1300 ± 30 nM |  |
| COc1ccc(C(=O)N2CCN(c3ccc(N)c4ncccc34)CC2)cc1 [Compound S21] |  | 820 ± 40 nM |  |
| COc1ccc(C(=O)N2CCN(c3ccc([N+](=O)[O-])c4cccnc34)CC2)cc1 [Compound S24] |  |  | IL-8 mRNA level [4]: inactive |
| C=CCn1c(=O)n([C@@H]2O[C@H](CO)[C@@H](O)[C@H]2O)c2nc(N)[nH]c(=O)c21 [loxoribine] |  |  | Kd [5, 6]: 4400 nM; ΔH [5, 6]: -5.828 kcal/mol; heat change upon titration ([5]; loxoribine into TLR7 in the presence of pre-mixed 500 μmol/L TH-407b): completely obliterated |
